Results: ChEMBL document CHEMBL1275441, “Effect of impaired renal function on the pharmacokinetics of tomopenem (RO4908463/CS-023), a novel carbapenem” (Antimicrob Agents Chemother, 2008)

Tests used:
[1] = Apparent half-life in human with creatinine clearance of => 80 ml/min at 1500 mg, iv administered as single dose; type: ADME, organism-based; settings: in vivo
Outline: (§1)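 Single 1,500 mg i.v. infusion over 60 min, eight subjects per renal-function group (creatinine clearance by Cockcroft-Gault at screening). Blood was sampled predose and at 1–48 h, and the plasma was stabilized 1:1 with 0.5 M MOPS pH 6.0, kept from light and frozen at −70°C. Parent and metabolite were measured by a validated bioanalytical method. Noncompartmental analysis: t1/2 = ln2/λz from ≥3 terminal points, Cmax/Tmax from raw data, ratio = AUC∞ metabolite/parent.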

[2] = Tmax in human with creatinine clearance of =< 30 ml/min at 1500 mg, iv administered as single dose; type: ADME, organism-based; settings: in vivo
Outline: (§2)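 Eight subjects per CL_CR group (Cockcroft-Gault) received 1,500 mg i.v. over 60 min. Plasma was sampled predose and from 1 to 48 h, mixed with equal-volume 0.5 M MOPS pH 6.0, frozen at −70°C light-protected, and assayed by a validated method. Parameters were derived noncompartmentally from actual times, with T_max taken from raw data as a median and CL/V_ss as means ± SD.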

[3] = AUC (infinity) in human with creatinine clearance of => 80 ml/min at 1500 mg, iv administered as single dose measured after 60 mins; type: ADME, organism-based; set-up: dose 1500 mg, time infinity, route intravenous; settings: plasma; outline: as §1
Homo sapiens [4] = test: Drug metabolism in human with creatinine clearance of => 80 ml/min assessed as RO4957463 apparent half life at 1500 mg, iv administered as single dose; type: ADME, organism-based; settings: in vivo; outline: as §1
Homo sapiens [5] = test: Drug metabolism in human with creatinine clearance of => 80 ml/min assessed as RO4957463 Tmax at 1500 mg, iv administered as single dose; type: ADME, organism-based; settings: in vivo; outline: as §1
Homo sapiens [6] = test: Drug metabolism in human with creatinine clearance of 30-49 ml/min assessed as RO4957463 apparent half life at 1500 mg, iv administered as single dose; type: ADME, organism-based; settings: in vivo; outline: as §1
Homo sapiens [7] = test: Drug excretion in human with creatinine clearance of 50-79 ml/min at 1500 mg, iv administered as single dose after 24 hrs; type: ADME, organism-based; settings: in vivo
Outline: (§3)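 After a single 1,500 mg i.v. infusion over 60 min, urine was collected 0–6, 6–12 and 12–24 h post-dose, with volume and pH recorded. Aliquots were mixed 1:1 with 0.5 M MOPS, protected from light and frozen at −70°C. Parent and metabolite were assayed by a validated method. CLR = Ae24/plasma AUC24. n = 8 per group, mean ± SD.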

[8] = Apparent half-life in human with creatinine clearance of =< 30 ml/min at 1500 mg, iv administered as single dose; type: ADME, organism-based; settings: in vivo; outline: as §1
[9] = Cmax in human with creatinine clearance of => 80 ml/min at 1500 mg, iv administered as single dose measured after 60 mins; type: ADME, organism-based; set-up: dose 1500 mg, route intravenous; settings: in vivo; outline: as §1
[10] = AUC (infinity) in human with creatinine clearance of 50-79 ml/min at 1500 mg, iv administered as single dose measured after 60 mins; type: ADME, organism-based; set-up: dose 1500 mg, route intravenous, time infinity; settings: plasma; outline: as §1
[11] = Volume of distribution at steady state in human with creatinine clearance of =< 30 ml/min at 1500 mg, iv administered as single dose measured after 60 mins; type: ADME, organism-based; settings: in vivo, read-out: Vdss; outline: as §2
Homo sapiens [12] = test: Ratio of RO4957463 AUC (infinity) to compound AUC (infinity) in human with creatinine clearance of => 80 ml/min at 1500 mg, iv administered as single dose measured after 60 mins; type: ADME, organism-based; settings: in vivo, 1 h; outline: as §1
Homo sapiens [13] = test: Drug metabolism in human with creatinine clearance of =< 30 ml/min assessed as RO4957463 apparent half life at 1500 mg, iv administered as single dose; type: ADME, organism-based; settings: in vivo; outline: as §1
Homo sapiens [14] = test: Drug metabolism in human with creatinine clearance of 30-49 ml/min assessed as RO4957463 Cmax at 1500 mg, iv administered as single dose measured after 60 mins; type: ADME, organism-based; set-up: dose 1500 mg, route intravenous; settings: in vivo, 1 h; outline: as §1
[15] = Volume of distribution at steady state in human with creatinine clearance of 50-79 ml/min at 1500 mg, iv administered as single dose measured after 60 mins; type: ADME, organism-based; settings: in vivo, read-out: Vdss; outline: as §2
Homo sapiens [16] = test: Drug metabolism in human with creatinine clearance of 30-49 ml/min assessed as RO4957463 Tmax at 1500 mg, iv administered as single dose; type: ADME, organism-based; settings: in vivo; outline: as §1
[17] = Total clearance in human with creatinine clearance of =< 30 ml/min at 1500 mg, iv administered as single dose after 60 mins after 60 mins; type: ADME, organism-based; settings: in vivo; outline: as §2
[18] = Renal clearance in human with creatinine clearance of => 80 ml/min at 1500 mg, iv administered as single dose after 24 hrs; type: ADME, organism-based, Kidney; settings: in vivo, read-out: CL_renal (converted)
Outline: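 Single 1,500 mg i.v. infusion over 60 min, with 8 subjects per renal-function group (CL_CR by Cockcroft-Gault at screening). Urine was collected at 0–6, 6–12 and 12–24 h, volume and pH recorded, and aliquots mixed 1:1 with 0.5 M MOPS. Samples were frozen at −70°C, protected from light, and assayed by a validated method. CL_R = A_e24/AUC₂₄.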

[19] = Tmax in human with creatinine clearance of 50-79 ml/min at 1500 mg, iv administered as single dose; type: ADME, organism-based; settings: in vivo; outline: as §2
[20] = Volume of distribution at steady state in human with creatinine clearance of => 80 ml/min at 1500 mg, iv administered as single dose measured after 60 mins; type: ADME, organism-based; settings: in vivo, read-out: Vdss; outline: as §2
Homo sapiens [21] = test: Drug metabolism in human with creatinine clearance of =< 30 ml/min assessed as RO4957463 Tmax at 1500 mg, iv administered as single dose; type: ADME, organism-based; settings: in vivo; outline: as §1
Homo sapiens [22] = test: Drug excretion in human with creatinine clearance of => 80 ml/min at 1500 mg, iv administered as single dose after 24 hrs; type: ADME, organism-based; settings: in vivo; outline: as §3
Homo sapiens [23] = test: Drug metabolism in human with creatinine clearance of =< 30 ml/min assessed as RO4957463 Cmax at 1500 mg, iv administered as single dose measured after 60 mins; type: ADME, organism-based; set-up: dose 1500 mg, route intravenous; settings: in vivo, 1 h; outline: as §1
[24] = Cmax in human with creatinine clearance of =< 30 ml/min at 1500 mg, iv administered as single dose measured after 60 mins; type: ADME, organism-based; set-up: dose 1500 mg, route intravenous; settings: in vivo; outline: as §1
[25] = Total clearance in human with creatinine clearance of 30-49 ml/min at 1500 mg, iv administered as single dose measured after 60 mins; type: ADME, organism-based; settings: in vivo; outline: as §2
[26] = Dose normalized excretion in human with creatinine clearance of 30-49 ml/min at 1500 mg, iv administered as single dose after 24 hrs; type: ADME, organism-based; settings: in vivo, read-out: Activity; outline: as §3
Homo sapiens [27] = test: Ratio of RO4957463 AUC (infinity) to compound AUC (infinity)) in human with creatinine clearance of =< 30 ml/min at 1500 mg, iv administered as single dose measured after 60 mins; type: ADME, organism-based; settings: in vivo, 1 h; outline: as §1

C[C@@H](O)[C@H]1C(=O)N2C(C(=O)O)=C(S[C@H]3C[C@@H](C(=O)N4CC[C@H](NC(=O)CNC(=N)N)C4)N(C)C3)[C@H](C)[C@H]12 [TOMOPENEM] gave a half-life [1] of 2.23 h, a Tmax [2] of 1.02 h and an AUC(0-inf) [3] of 191 µg·h/mL. The t1/2 (Homo sapiens [4]) was 2.98 h, the Tmax (Homo sapiens [5]) was 1.01 h and the t1/2 (Homo sapiens [6]) was 8.32 h. The Activity (Homo sapiens [7]) was 1090 mg, the half-life [8] was 7.94 h and the Cmax [9] was 81.4 µg/mL. It also gave an AUC(0-inf) [10] of 304 µg·h/mL, a Vd [11] of 16.4 L and a Ratio (Homo sapiens [12]) of 0.1. The t1/2 (Homo sapiens [13]) was 25.3 h, the Cmax (Homo sapiens [14]) was 5.24 µg/mL and the Vd [15] was 16.2 L. It also gave a Tmax (Homo sapiens [16]) of 5 h, a clearance [17] of 25.3 mL/min and a CL renal at 24 h [18] of 77.2 mL/min. The Tmax [19] was 1 h, the Vd [20] was 18.8 L and the Tmax (Homo sapiens [21]) was 13.5 h. It also gave an Activity (Homo sapiens [22]) of 862 mg, a Cmax (Homo sapiens [23]) of 9.63 µg/mL and a Cmax [24] of 116 µg/mL. For the same compound, the clearance [25] was 51 mL/min, the dose excreted at 24 h [26] was 62.6% and the Ratio (Homo sapiens [27]) was 0.49.
